Measurements published in PMC4973392 (Angewandte Chemie (International ed. in English), 2016).

Legend:
RanGAP1 sumoylation = assay: conjugation of SUMO to recombinant protein fragment of RanGAP1; type: biochemical
Ubc9 [1] = molecular target: T1, Ubc9 (Homo sapiens, UniProt P63279); type: biochemical; conditions: SUMO-1 conjugation to peptide substrate
Ubc9-K59A mutant = Ubc9-K59A mutant (Homo sapiens, UniProt P63279, K59A); assay: sumoylation of fluorescent substrate peptide with Ubc9-K59A mutant; type: biochemical; conditions: at any concentration
Ubc9 [2] = molecular target: T1, Ubc9; assay: 1H-15N HSQC NMR chemical shift perturbation; type: binding
In short: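 1H-15N HSQC spectra recorded with 200 μM Ubc9 in a solution saturated with the test compound. Chemical shifts of selected residues were compared between apo and compound-bound protein.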

Ubc9-E42A mutant = Ubc9-E42A mutant (Homo sapiens, UniProt P63279, E42A); assay: sumoylation of fluorescent substrate peptide with Ubc9-E42A mutant; type: biochemical; conditions: at any concentration
E1-SUMO thioester = molecular target: T2, E1-SUMO thioester (Homo sapiens, UniProt Q9UBE0+Q9UBT2); assay: E1-SUMO thioester formation with fluorescently labeled SUMO-1; type: biochemical; conditions: at relevant concentrations
T2 sequence (Q9UBE0 1-346): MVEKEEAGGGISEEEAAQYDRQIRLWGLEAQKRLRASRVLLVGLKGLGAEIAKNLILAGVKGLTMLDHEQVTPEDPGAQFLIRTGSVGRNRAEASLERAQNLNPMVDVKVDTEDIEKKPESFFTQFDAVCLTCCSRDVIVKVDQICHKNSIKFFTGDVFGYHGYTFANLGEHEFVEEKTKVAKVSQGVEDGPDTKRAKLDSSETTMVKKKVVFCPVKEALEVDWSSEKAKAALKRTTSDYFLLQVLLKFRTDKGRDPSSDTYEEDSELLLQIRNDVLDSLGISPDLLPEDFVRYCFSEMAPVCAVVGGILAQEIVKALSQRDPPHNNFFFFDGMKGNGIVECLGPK
T2 sequence (Q9UBT2 1-640): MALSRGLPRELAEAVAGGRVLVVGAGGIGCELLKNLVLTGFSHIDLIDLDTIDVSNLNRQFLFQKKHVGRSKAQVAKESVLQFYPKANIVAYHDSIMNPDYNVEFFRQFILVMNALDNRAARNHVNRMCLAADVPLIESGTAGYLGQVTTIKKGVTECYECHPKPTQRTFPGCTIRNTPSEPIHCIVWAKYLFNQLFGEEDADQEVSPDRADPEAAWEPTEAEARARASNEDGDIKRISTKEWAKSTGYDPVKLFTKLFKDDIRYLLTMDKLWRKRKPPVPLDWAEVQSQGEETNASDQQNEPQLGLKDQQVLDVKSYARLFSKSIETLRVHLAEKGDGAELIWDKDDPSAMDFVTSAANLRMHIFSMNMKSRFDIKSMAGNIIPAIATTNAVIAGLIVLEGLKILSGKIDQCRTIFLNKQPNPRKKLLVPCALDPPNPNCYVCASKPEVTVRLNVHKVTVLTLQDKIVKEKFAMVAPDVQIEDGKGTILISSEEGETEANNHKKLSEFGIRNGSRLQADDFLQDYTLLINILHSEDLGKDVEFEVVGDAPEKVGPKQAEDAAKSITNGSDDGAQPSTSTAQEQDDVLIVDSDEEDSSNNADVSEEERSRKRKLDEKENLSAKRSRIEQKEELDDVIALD
In short: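 E1–SUMO thioester formation was followed using fluorescently labeled SUMO-1 in the presence of the test compound. The negative-control lane omitted E1.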

IκBα sumoylation = assay: conjugation of SUMO to full-length recombinant IκBα; type: biochemical
E2-SUMO thioester = E2-SUMO thioester (Homo sapiens, UniProt P63279); assay: E2-SUMO thioester formation with fluorescently labeled SUMO-1; type: biochemical; conditions: at concentrations that correlated well with the IC50
Sequence of E2-SUMO thioester (P63279 whole entry): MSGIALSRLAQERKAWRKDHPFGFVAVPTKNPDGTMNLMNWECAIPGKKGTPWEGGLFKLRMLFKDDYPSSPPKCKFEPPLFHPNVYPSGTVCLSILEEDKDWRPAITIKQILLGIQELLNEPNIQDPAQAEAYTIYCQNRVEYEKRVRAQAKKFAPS

T1 sequence (P63279 whole entry): as above
Sequence of Ubc9-K59A mutant (P63279 whole entry K59A): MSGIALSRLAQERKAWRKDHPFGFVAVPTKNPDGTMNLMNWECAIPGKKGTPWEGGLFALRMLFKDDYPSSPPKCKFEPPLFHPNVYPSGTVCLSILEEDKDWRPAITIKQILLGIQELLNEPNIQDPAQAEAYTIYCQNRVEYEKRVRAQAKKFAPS
Sequence of Ubc9-E42A mutant (P63279 whole entry E42A): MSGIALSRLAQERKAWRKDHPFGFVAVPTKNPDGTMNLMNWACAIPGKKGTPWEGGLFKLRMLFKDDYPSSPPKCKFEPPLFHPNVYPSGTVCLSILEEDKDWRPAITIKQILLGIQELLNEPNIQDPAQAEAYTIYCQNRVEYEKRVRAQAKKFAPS

Oc1ccccc1-c1ccccc1O [compound 1, 2,2′-bisphenol]
effect on conjugation of SUMO to RanGAP1 fragment (RanGAP1 sumoylation): inhibited | IC50 (Ubc9 [1]): 5.8 ± 0.1 mM | inhibition of Ubc9 K59A mutant (Ubc9-K59A mutant): neither mutant was inhibited | binding to Ubc9 in solution (chemical shift perturbations) (Ubc9 [2]): specific binding | inhibition of Ubc9 E42A mutant (Ubc9-E42A mutant): neither mutant was inhibited | effect on formation of the E1-SUMO thioester (E1-SUMO thioester): no effect | effect on conjugation of SUMO to IκBα (IκBα sumoylation): inhibited | effect on formation of the E2-SUMO thioester (E2-SUMO thioester): inhibited
